The text below walks through data of article PMC3291815 (Circulation Research, 2011).

What is called IC50 is the midpoint of a concentration-inhibition curve. For orientation: Kd means the free concentration of one partner at which half of the binding sites on the other are occupied at equilibrium, for simple one-to-one binding.

The chains are these.
B1: CD40L (recombinant, His- and c-myc-tag fusion protein, E108 to L261) (ligand)
chain: ENSFEMQKGDQNPQIAAHVISEASSKTTSVLQWAEKGYYTMSNNLVTLENGKQLTVKRQGLYYIYAQVTFCSNREASSQAPFIASLCLKSPGRFERILLRAANTHSSAKPCGQQSIHLGGVFELQPGASVFVNVTDPSQVSHGTGFTSFGLLKL

Read-outs that look alike come from different tables or passages of the source. Positions of bridges follow the written chain, without caps; N, C: chain ends. No end group written: not given here.

For data set [1], the target named is T1, CD40L-Mac-1 I-domain interaction (Homo sapiens, UniProt P29965).
T1 sequence (P29965 108-261): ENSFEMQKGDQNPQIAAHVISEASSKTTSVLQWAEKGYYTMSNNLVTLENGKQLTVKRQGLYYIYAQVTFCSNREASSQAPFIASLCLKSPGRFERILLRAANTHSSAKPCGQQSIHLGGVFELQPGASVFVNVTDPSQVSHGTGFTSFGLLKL
The format is binding. The method, boiled down: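 Recombinant CD40L (residues E108–L261, His- and c-myc-tagged) was incubated with immobilized Mac-1 I-domain alongside a range of cyclized peptide or scrambled peptide concentrations. Bound CD40L was detected with anti-c-myc-HRP and TMB substrate by colorimetric read-out. Anti-CD40L (100 μg/ml) and saline served as controls.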

The format of data set [2] is in vivo, C57BL/6J mice. The note with it: after intraperitoneal injection, FITC-coupled peptide, plasma fluorescence. The method, boiled down:
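C57BL/6J mice received a single intraperitoneal injection of FITC- or TAMRA-labelled cyclized peptide or its scrambled control, at 100 or 200 μg. Plasma samples were collected at set time points, and peptide level was followed by plasma fluorescence.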

Data set [3] deals with Murine fibroblasts over-expressing CD40L. The format is cell-based. The note with it: flow cytometry; not to mock-transfected control cells. Background: In flow cytometry, cells or beads pass a laser one at a time.
The target in data set [4] is B1. The data set can be described thus: dynamic cell adhesion assay.
In data set [5] the target is T2, Mac-1 I-domain (recombinant, His-tag fusion protein, R115 to S340) (UniProt P11215 131-356). The data set can be described thus: SPR. For orientation: SPR reads the build-up and loss of mass on a sensor chip optically.
Data set [6] deals with T2, Mac-1 I-domain (recombinant, His-tag …). Kind of data set: SPR. The source holds these as a separate data set.

T2 sequence (P11215 131-356): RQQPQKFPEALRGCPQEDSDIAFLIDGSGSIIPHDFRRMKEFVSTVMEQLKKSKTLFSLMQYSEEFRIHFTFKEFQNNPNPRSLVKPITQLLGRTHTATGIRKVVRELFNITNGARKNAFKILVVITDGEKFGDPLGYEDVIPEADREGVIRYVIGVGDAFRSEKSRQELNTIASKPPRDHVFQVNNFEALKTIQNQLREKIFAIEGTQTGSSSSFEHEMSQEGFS

Regarding EQLKKSKTL [M7], the IC50 in data set [1] is 0.2 to 0.9 µM.
Take “FITC-labeled cM7: cM7 coupled to fluorescein isothiocyanate (CEQLKKSKTLC; disulfide 1-11; also: FITC coupled, site not given here)”: the “Time of highest plasma availability” value in data set [2] came out at 30 min. The “Binding to Murine fibroblasts over-expressing CD40L” value in data set [3] was “concentration-dependently bound”.
CEQLKKSKTLC (disulfide 1-11) [cM7, cyclised version of peptide M7]: in data set [4], the IC50 is 0.206 µM.
Take B1: the Kd in data set [5] is 0.214 µM; in data set [6] it was 0.671 µM.
